Experimental data of several laboratories.
MTOR: Serine/threonine-protein kinase mTOR (MTOR, Homo sapiens, UniProt P42345)
DRD2: D(2) dopamine receptor (DRD2, Homo sapiens, UniProt P14416)
EGFR: Epidermal growth factor receptor (EGFR, Homo sapiens, UniProt P00533)

Compound | target | effect on | action | method | pH | quantity | result
O=c1c(O)c(-c2ccc(O)c(O)c2)oc2cc(O)ccc12 | MTOR | cell-free assay |  | competition with immobilised ligand |  | Kd | 11000 nM
OC(c1ccc(F)cc1)C(F)(F)CCN1CCC(O)(c2ccc(Cl)cc2)CC1 (racemic) | DRD2 | cell-free assay |  | radioligand |  | Ki | 1960 nM
Cc1cc(O)cc(C)c1C[C@H](N)C(=O)N[C@H](C)C(=O)NCC(=O)N[C@@H](Cc1ccc(Cl)cc1)C(=O)N(C)CCC[C@@]1(c2ccc(F)cc2)OCc2cc(C#N)ccc21 | DRD2 | ligand displacement |  | radioligand |  | Ki | 2200 nM
C=C1C[C@H]2C[C@@H](c3ccc(Br)cc3)OCC[C@@H](O)CC(=O)O[C@@H]([C@@H](C)O)C[C@@H]3C/C(=C\C(=O)OC)[C@H](OC(=O)CCCCCCC)[C@@](O)(O3)C(C)(C)/C=C/[C@@H](C1)O2 | Protein kinase C delta type (PRKCD, Homo sapiens, UniProt Q05655) | ligand displacement |  | radioligand |  | Ki | 2.2 nM
CSCC[C@H](NC(=O)[C@H](CC(C)C)NC(=O)[C@H](Cc1cnc[nH]1)NC(=O)CNC(=O)[C@@H](NC(=O)[C@H](C)NC(=O)[C@H](Cc1c[nH]c2ccccc12)NC(=O)[C@H](CCC(N)=O)NC(=O)[C@H](CC(N)=O)NC(=O)CNC(=O)[C@H](CC(C)C)NC(=O)[C@H](CCCN=C(N)N)NC(=O)[C@H](CCC(N)=O)NC(=O)[C@@H]1CCC(=O)N1)C(C)C)C(N)=O | Bombesin receptor subtype-3 (Brs3, Rattus norvegicus, UniProt Q8K418) | calcium signal | agonist | fluorescence |  | EC50 | > 10000 nM
CC(C)[C@@H]1NC(=O)[C@H](CCCNC(=N)N)NC(=O)[C@H](Cc2ccc(O)cc2)NC(=O)[C@H](C(C)C)NC(=O)[C@H](C(C)C)NC(=O)[C@H](CCCNC(=N)N)NC(=O)[C@H](CC(=O)O)NC(=O)[C@H](CC(=O)O)NC(=O)CCNC(=O)[C@H](Cc2ccc(O)cc2)NC(=O)[C@H](Cc2ccc(O)cc2)NC(=O)[C@H](Cc2ccccc2)NC(=O)[C@@H](Cc2ccc(O)cc2)NC(=O)CSC[C@@H](C(=O)NCC(N)=O)NC(=O)CCNC1=O | EGFR | binding |  | SPR |  | Kd | 632 nM
CCCC[C@@H](NC(=O)[C@@H](N)Cc1c(C)cc(O)cc1C)C(=O)NCC(=O)N[C@@H](Cc1ccc(F)cc1)C(=O)N(C)CCC[C@@]1(c2ccc(F)cc2)OCc2cc(C#N)ccc21 | DRD2 | ligand displacement |  | radioligand |  | Ki | 2700 nM
CC(C)C[C@H](NC(=O)[C@H](Cc1ccccc1)NC(=O)[C@H](Cc1ccc(O)cc1)NC(=O)CNC(=O)[C@H](CCCCN)NC(=O)[C@H](CO)NC(=O)[C@H](CCC(N)=O)NC(=O)CNC(=O)[C@@H](NC(=O)[C@H](CO)NC(=O)[C@@H]1CCCN1C(=O)[C@H](CO)NC(=O)[C@H](CCC(N)=O)NC(=O)[C@H](Cc1ccc(O)cc1)NC(=O)[C@H](CCC(=O)O)NC(=O)[C@H](C)NC(=O)[C@H](CCCCN)NC(=O)[C@@H](N)Cc1ccccc1)C(C)C)C(=O)N[C@@H](Cc1ccccc1)C(=O)N[C@@H](CCCNC(=N)N)C(=O)N1CCC[C@H]1C(=O)N[C@@H](CCCNC(=N)N)C(=O)N[C@@H](CC(N)=O)C(N)=O | Neuromedin-U receptor 2 (Mus musculus, UniProt Q8BZ39) | inositol phosphate | agonist |  |  | EC50 | 0.794 nM
CC[C@H](C)[C@H](NC(=O)[C@@H](N)CCCNC(=N)N)C(=O)N[C@H](C(=O)N1CCC[C@H]1C(=O)N[C@@H](C)C(N)=O)C(C)C | Sequestosome-1 (SQSTM1, Homo sapiens, UniProt Q13501) | binding |  | MST | pH 7 | Kd | 800 nM
CC/C=C\C/C=C\C/C=C\CCCCCCCC(=O)O | Liver carboxylesterase (Sus scrofa, UniProt Q29550) | enzyme activity | inhibitor | HPLC |  | Ki | 620 nM
COCCCN1CCN(c2ccccc2OC)CC1 | DRD2 | ligand displacement |  | radioligand |  | Ki | 180 nM
CC(C)[C@@H]1NC(=O)CCNC(=O)CCNC(=O)[C@H](Cc2ccc(O)cc2)NC(=O)[C@H](Cc2ccc(O)cc2)NC(=O)[C@H](Cc2ccccc2)NC(=O)[C@@H](Cc2ccc(O)cc2)NC(=O)CSC[C@@H](C(=O)NCC(N)=O)NC(=O)CCNC(=O)[C@H](CCCNC(=N)N)NC(=O)[C@H](CCCNC(=N)N)NC(=O)[C@H](Cc2ccc(O)cc2)NC(=O)[C@H](C(C)C)NC(=O)[C@H](C(C)C)NC(=O)[C@H](CC(N)=O)NC1=O | EGFR | binding |  | SPR |  | Kd | 1690 nM
Nc1ncc(-c2nc(N3CCOCC3)nc(N3CCOCC3)n2)c(C(F)F)n1 | MTOR | binding |  | competition with immobilised ligand |  | Kd | 21.5 nM
